From ChEMBL document CHEMBL1156237, “Antiviral activity of benzimidazole derivatives. II. Antiviral activity of 2-phenylbenzimidazole derivatives” (Bioorg Med Chem, 2010)
Calls of active or inactive are those of the source. No rule for the calls is given here.

tested on: not listed separately; test: Cytotoxicity against human MT4 cells after 96 hrs by MTT assay; assay type: cell-based; details: MT4 cells
Method in brief: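 Exponentially growing MT-4 cells at 1 × 10^5 cells/mL in RPMI-1640 with 10% FCS, exposed to serial compound dilutions at 37 °C, 5% CO2. Viability by MTT after 96 h; CC50 is the concentration reducing viability of mock-infected cells by 50%.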

SMILES | CC50 at 96 h
O=C(CN1CCCC1)Nc1ccc(-c2nc3cc(C(F)(F)F)ccc3[nH]2)cc1 | 18 µM
CCC(=O)Nc1ccc(-c2nc3cc(C(F)(F)F)ccc3[nH]2)cc1 | ≥ 100 µM
CC(=O)Nc1ccc(-c2nc3cc(C(F)(F)F)ccc3[nH]2)cc1 | 19 µM
O=C(CN1CCCC1)Nc1ccc(-c2nc3cc(Cl)c(Cl)cc3[nH]2)cc1 | 8 µM
Nc1ccc(-c2nc3cc(Cl)c(Cl)cc3[nH]2)cc1 | 17 µM
COc1cccc(-c2nc3cc(C(F)(F)F)ccc3[nH]2)c1 | 19 µM

tested on: not listed separately; test: Selectivity index, ratio of CC50 for MDBK cells to EC50 for Bovine viral diarrhea virus NADL; assay type: toxicity, cell-based; details: cattle, read-out: Ratio CC50/EC50

SMILES | selectivity ratio
O=C(CN1CCCC1)Nc1ccc(-c2nc3cc(C(F)(F)F)ccc3[nH]2)cc1 | 5
CC(=O)Nc1ccc(-c2nc3cc(C(F)(F)F)ccc3[nH]2)cc1 | 39
Nc1ccc(-c2nc3cc(Cl)c(Cl)cc3[nH]2)cc1 | 7.5

tested on: Human alphaherpesvirus 1; test: Antiviral activity against HSV1 KOS infected in african green monkey Vero cells after 3 days by plaque reduction assay; assay type: functional, organism-based; details: Human alphaherpesvirus 1, KOS, 72 h
Method in brief: (§1)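 Plaque reduction assay. Vero 76 cells at 2 × 10^5/well, grown overnight to confluence in D-MEM with 10% FBS. Infected 2 h with 50–100 PFU/well, unadsorbed virus removed. Overlay of D-MEM with 1% inactivated FBS and 0.75% methylcellulose, with or without serial compound dilutions. Incubated at 37 °C for 3 days (HSV-1 KOS, CVB-2 Ohio-1) or 5 days (RSV A2). Fixed and stained with crystal violet in 50% ethanol; plaques counted; EC50 by linear regression.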

SMILES | EC50
O=C(CN1CCCC1)Nc1ccc(-c2nc3cc(C(F)(F)F)ccc3[nH]2)cc1 | > 100 µM
CCC(=O)Nc1ccc(-c2nc3cc(C(F)(F)F)ccc3[nH]2)cc1 | > 100 µM
CC(=O)Nc1ccc(-c2nc3cc(C(F)(F)F)ccc3[nH]2)cc1 | 7 µM
O=C(CN1CCCC1)Nc1ccc(-c2nc3cc(Cl)c(Cl)cc3[nH]2)cc1 | > 100 µM
Nc1ccc(-c2nc3cc(Cl)c(Cl)cc3[nH]2)cc1 | 28 µM
COc1cccc(-c2nc3cc(C(F)(F)F)ccc3[nH]2)c1 | 12 µM

tested on: Coxsackievirus B2; test: Antiviral activity against Human coxsackievirus B2 Ohio-1 infected in african green monkey Vero cells after 3 days by plaque reduction assay; assay type: functional, organism-based, Coxsackievirus B2 (strain Ohio-1); details: Enterovirus B, Vero, 72 h; method in brief: as §1

SMILES | EC50
O=C(CN1CCCC1)Nc1ccc(-c2nc3cc(C(F)(F)F)ccc3[nH]2)cc1 | > 100 µM
CCC(=O)Nc1ccc(-c2nc3cc(C(F)(F)F)ccc3[nH]2)cc1 | 4 µM
CC(=O)Nc1ccc(-c2nc3cc(C(F)(F)F)ccc3[nH]2)cc1 | 3 µM
O=C(CN1CCCC1)Nc1ccc(-c2nc3cc(Cl)c(Cl)cc3[nH]2)cc1 | 1.5 µM
Nc1ccc(-c2nc3cc(Cl)c(Cl)cc3[nH]2)cc1 | 11 µM
COc1cccc(-c2nc3cc(C(F)(F)F)ccc3[nH]2)c1 | 4 µM

tested on: Poliovirus 1; test: Antiviral activity against Polio virus type1 Sabin strain Chat infected in african green monkey Vero cells after 2 days by plaque reduction assay; assay type: functional, organism-based, Human poliovirus 1 strain Sabin; details: Enterovirus C, 48 h

SMILES | EC50
O=C(CN1CCCC1)Nc1ccc(-c2nc3cc(C(F)(F)F)ccc3[nH]2)cc1 | > 100 µM
CCC(=O)Nc1ccc(-c2nc3cc(C(F)(F)F)ccc3[nH]2)cc1 | > 100 µM
CC(=O)Nc1ccc(-c2nc3cc(C(F)(F)F)ccc3[nH]2)cc1 | 16 µM
O=C(CN1CCCC1)Nc1ccc(-c2nc3cc(Cl)c(Cl)cc3[nH]2)cc1 | 25 µM
Nc1ccc(-c2nc3cc(Cl)c(Cl)cc3[nH]2)cc1 | > 100 µM
COc1cccc(-c2nc3cc(C(F)(F)F)ccc3[nH]2)c1 | > 100 µM

tested on: not listed separately; test: Selectivity index, ratio of CC50 for human MT4 cells to EC50 for Bovine viral diarrhea virus NADL; assay type: toxicity, cell-based; details: read-out: Ratio CC50/EC50

SMILES | selectivity ratio
O=C(CN1CCCC1)Nc1ccc(-c2nc3cc(C(F)(F)F)ccc3[nH]2)cc1 | 6
CC(=O)Nc1ccc(-c2nc3cc(C(F)(F)F)ccc3[nH]2)cc1 | 15
Nc1ccc(-c2nc3cc(Cl)c(Cl)cc3[nH]2)cc1 | 17

tested on: not listed separately; test: Selectivity index, ratio of CC50 for african green monkey Vero cells to EC50 for Human coxsackievirus B2 Ohio-1; assay type: toxicity, cell-based; details: read-out: Ratio CC50/EC50

SMILES | selectivity ratio
CCC(=O)Nc1ccc(-c2nc3cc(C(F)(F)F)ccc3[nH]2)cc1 | > 25
CC(=O)Nc1ccc(-c2nc3cc(C(F)(F)F)ccc3[nH]2)cc1 | 17
O=C(CN1CCCC1)Nc1ccc(-c2nc3cc(Cl)c(Cl)cc3[nH]2)cc1 | > 67
COc1cccc(-c2nc3cc(C(F)(F)F)ccc3[nH]2)c1 | > 25

tested on: not listed separately; test: Selectivity index, ratio of CC50 for human MT4 cells to EC50 for Human coxsackievirus B2 Ohio-1; assay type: toxicity, cell-based; details: read-out: Ratio CC50/EC50

SMILES | selectivity ratio
CCC(=O)Nc1ccc(-c2nc3cc(C(F)(F)F)ccc3[nH]2)cc1 | ≥ 25
CC(=O)Nc1ccc(-c2nc3cc(C(F)(F)F)ccc3[nH]2)cc1 | 6.3
O=C(CN1CCCC1)Nc1ccc(-c2nc3cc(Cl)c(Cl)cc3[nH]2)cc1 | 5.3
COc1cccc(-c2nc3cc(C(F)(F)F)ccc3[nH]2)c1 | 4.8

tested on: not listed separately; test: Cytotoxicity against BHK cells after 48 to 96 hrs by MTT assay; assay type: cell-based, Mesocricetus auratus; details: hamster
Method in brief: (§2)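 Cell seeding: MDBK at 6 × 10^5 cells/mL in MEM-E with 10% horse serum and 1 mM Na pyruvate; BHK at 1 × 10^6 cells/mL in MEM-E with 10% FBS. Serial compound dilutions, 37 °C, 5% CO2. Viability of mock-infected cells by MTT after 48–96 h; CC50 is the concentration reducing viability by 50%.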

SMILES | CC50
O=C(CN1CCCC1)Nc1ccc(-c2nc3cc(C(F)(F)F)ccc3[nH]2)cc1 | 29 µM
CCC(=O)Nc1ccc(-c2nc3cc(C(F)(F)F)ccc3[nH]2)cc1 | 100 µM
CC(=O)Nc1ccc(-c2nc3cc(C(F)(F)F)ccc3[nH]2)cc1 | 53 µM
O=C(CN1CCCC1)Nc1ccc(-c2nc3cc(Cl)c(Cl)cc3[nH]2)cc1 | 64 µM
Nc1ccc(-c2nc3cc(Cl)c(Cl)cc3[nH]2)cc1 | 30 µM
COc1cccc(-c2nc3cc(C(F)(F)F)ccc3[nH]2)c1 | 90 µM

tested on: not listed separately; test: Cytotoxicity against african green monkey Vero cells; assay type: cell-based; details: chlorocebus sabaeus
Method in brief: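 Vero 76 monolayers exposed to serial compound dilutions, run in parallel on the same 24-well plates as the plaque-reduction assays. CC50 is the concentration reducing viability of mock-infected cells by 50%.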

SMILES | CC50
O=C(CN1CCCC1)Nc1ccc(-c2nc3cc(C(F)(F)F)ccc3[nH]2)cc1 | > 100 µM
CCC(=O)Nc1ccc(-c2nc3cc(C(F)(F)F)ccc3[nH]2)cc1 | > 100 µM
CC(=O)Nc1ccc(-c2nc3cc(C(F)(F)F)ccc3[nH]2)cc1 | 50 µM
O=C(CN1CCCC1)Nc1ccc(-c2nc3cc(Cl)c(Cl)cc3[nH]2)cc1 | > 100 µM
Nc1ccc(-c2nc3cc(Cl)c(Cl)cc3[nH]2)cc1 | ≥ 100 µM
COc1cccc(-c2nc3cc(C(F)(F)F)ccc3[nH]2)c1 | > 100 µM

tested on: Vaccinia virus; test: Antiviral activity against Vaccinia virus Elstree-Lister infected in african green monkey Vero cells after 3 days by plaque reduction assay; assay type: functional, organism-based; details: Orthopoxvirus vaccinia, 72 h

SMILES | EC50
COc1cccc(-c2nc3cc(C(F)(F)F)ccc3[nH]2)c1 | > 100 µM

tested on: Yellow fever virus; test: Antiviral activity against Yellow fever virus 17D infected in BHK cells assessed as protection from virus-induced cytopathogenicity after 3 to 4 days by MTT method; assay type: functional, organism-based; details: not given

SMILES | EC50
O=C(CN1CCCC1)Nc1ccc(-c2nc3cc(C(F)(F)F)ccc3[nH]2)cc1 | 7 µM
CCC(=O)Nc1ccc(-c2nc3cc(C(F)(F)F)ccc3[nH]2)cc1 | > 100 µM
CC(=O)Nc1ccc(-c2nc3cc(C(F)(F)F)ccc3[nH]2)cc1 | > 53 µM
O=C(CN1CCCC1)Nc1ccc(-c2nc3cc(Cl)c(Cl)cc3[nH]2)cc1 | > 64 µM
Nc1ccc(-c2nc3cc(Cl)c(Cl)cc3[nH]2)cc1 | > 30 µM
COc1cccc(-c2nc3cc(C(F)(F)F)ccc3[nH]2)c1 | > 90 µM

tested on: Respiratory syncytial virus; test: Antiviral activity against RSV A2 infected in african green monkey Vero cells after 5 days by plaque reduction assay; assay type: functional, organism-based; details: human respiratory syncytial virus, A2, Vero, 120 h; method in brief: as §1

SMILES | EC50
Nc1ccc(-c2nc3cc(Cl)c(Cl)cc3[nH]2)cc1 | 10 µM
COc1cccc(-c2nc3cc(C(F)(F)F)ccc3[nH]2)c1 | 7 µM

tested on: not listed separately; test: Cytotoxicity against MDBK cells after 48 to 96 hrs by MTT assay; assay type: cell-based, Bos taurus; details: cattle, MDBK cells; method in brief: as §2

SMILES | CC50
O=C(CN1CCCC1)Nc1ccc(-c2nc3cc(C(F)(F)F)ccc3[nH]2)cc1 | 15 µM
CCC(=O)Nc1ccc(-c2nc3cc(C(F)(F)F)ccc3[nH]2)cc1 | > 100 µM
CC(=O)Nc1ccc(-c2nc3cc(C(F)(F)F)ccc3[nH]2)cc1 | 50 µM
O=C(CN1CCCC1)Nc1ccc(-c2nc3cc(Cl)c(Cl)cc3[nH]2)cc1 | 16 µM
Nc1ccc(-c2nc3cc(Cl)c(Cl)cc3[nH]2)cc1 | 7.5 µM
COc1cccc(-c2nc3cc(C(F)(F)F)ccc3[nH]2)c1 | 28 µM

tested on: Bovine viral diarrhea virus 1; test: Antiviral activity against Bovine viral diarrhea virus NADL infected in MDBK cells assessed as protection from virus-induced cytopathogenicity after 3 to 4 days by MTT method; assay type: functional, organism-based, Bovine viral diarrhea virus 1-NADL; details: Bovine viral diarrhea virus isolates and strains, MDBK
Method in brief: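 Cytopathogenicity protection assay. MDBK cells at 3 × 10^4/well, grown overnight to confluence. Infected with BVDV NADL at m.o.i. 0.01 in MEM-E with 0.5% inactivated FBS, 1 mM Na pyruvate and 1% kanamycin. Serial compound dilutions added after 1 h. After 3–4 days at 37 °C, viability read by MTT; EC50 is the concentration giving 50% protection.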

SMILES | EC50
O=C(CN1CCCC1)Nc1ccc(-c2nc3cc(C(F)(F)F)ccc3[nH]2)cc1 | 3 µM
CCC(=O)Nc1ccc(-c2nc3cc(C(F)(F)F)ccc3[nH]2)cc1 | > 100 µM
CC(=O)Nc1ccc(-c2nc3cc(C(F)(F)F)ccc3[nH]2)cc1 | 1.3 µM
O=C(CN1CCCC1)Nc1ccc(-c2nc3cc(Cl)c(Cl)cc3[nH]2)cc1 | 2.5 µM
Nc1ccc(-c2nc3cc(Cl)c(Cl)cc3[nH]2)cc1 | 1 µM
COc1cccc(-c2nc3cc(C(F)(F)F)ccc3[nH]2)c1 | > 28 µM

tested on: Vesicular stomatitis virus; test: Antiviral activity against VSV Indiana lab infected in african green monkey Vero cells after 2 days by plaque reduction assay; assay type: functional, organism-based; details: not given

SMILES | Activity
O=C(CN1CCCC1)Nc1ccc(-c2nc3cc(C(F)(F)F)ccc3[nH]2)cc1 | inactive
CCC(=O)Nc1ccc(-c2nc3cc(C(F)(F)F)ccc3[nH]2)cc1 | inactive
CC(=O)Nc1ccc(-c2nc3cc(C(F)(F)F)ccc3[nH]2)cc1 | inactive
O=C(CN1CCCC1)Nc1ccc(-c2nc3cc(Cl)c(Cl)cc3[nH]2)cc1 | inactive
Nc1ccc(-c2nc3cc(Cl)c(Cl)cc3[nH]2)cc1 | inactive
COc1cccc(-c2nc3cc(C(F)(F)F)ccc3[nH]2)c1 | inactive

tested on: Human immunodeficiency virus 1; test: Antiviral activity against HIV1 3B infected in human MT4 cells assessed as protection from virus-induced cytopathogenicity after 4 days by MTT method; assay type: functional, organism-based; details: not given
Method in brief: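 MT-4 cells, 1 × 10^4/well in RPMI with or without serial compound dilutions, infected with HIV-1 IIIB, 100 CCID50 (m.o.i. 0.01). Protection from virus-induced cytopathogenicity read by MTT.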

SMILES | Activity
O=C(CN1CCCC1)Nc1ccc(-c2nc3cc(C(F)(F)F)ccc3[nH]2)cc1 | inactive
CCC(=O)Nc1ccc(-c2nc3cc(C(F)(F)F)ccc3[nH]2)cc1 | inactive
CC(=O)Nc1ccc(-c2nc3cc(C(F)(F)F)ccc3[nH]2)cc1 | inactive
O=C(CN1CCCC1)Nc1ccc(-c2nc3cc(Cl)c(Cl)cc3[nH]2)cc1 | inactive
Nc1ccc(-c2nc3cc(Cl)c(Cl)cc3[nH]2)cc1 | inactive
COc1cccc(-c2nc3cc(C(F)(F)F)ccc3[nH]2)c1 | inactive
